Results as given in ChEMBL document CHEMBL4689842, “EUbOPEN Chemogenomics Library wave 1” (2021).

System: HEK-293T
Test: Multiplex assay against HEK293T;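 for Population Tubulin-Different-Phenotype (%): share of the cells with healthy nuclei that show this phenotype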
Assay type: toxicity, cell-based
Conditions: human
Outline: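 Phenotypes for tubulin, mitochondrial mass and membrane permeability are expressed as per cents of healthy-nucleus cells. Cells were stained live at seeding with Hoechst33342, BioTracker Green Microtubule Cytoskeleton Dye, MitoTracker Red and Annexin V Alexa Fluor 680, then imaged after compound addition on a CQ1 microscope at 37°C and 5% CO2. Machine-learning gating in CellPathfinder separated Hoechst high-intensity objects from normal cells, divided normal cells by nuclear state (healthy, pyknosed, fragmented) and divided pyknosed cells into mitotic or apoptotic.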

[1] = 12 h, 1 µM, compound concentration 1 uM, replicate 1
[2] = 12 h, 1 µM, compound concentration 1 uM, replicate 2
[3] = 12 h, 10 µM, compound concentration 10 uM, replicate 1
[4] = 12 h, 10 µM, compound concentration 10 uM, replicate 2
[5] = 24 h, 1 µM, compound concentration 1 uM, replicate 1
[6] = 24 h, 1 µM, compound concentration 1 uM, replicate 2
[7] = 24 h, 10 µM, compound concentration 10 uM, replicate 1
[8] = 24 h, 10 µM, compound concentration 10 uM, replicate 2
[9] = 48 h, 1 µM, compound concentration 1 uM, replicate 1
[10] = 48 h, 1 µM, compound concentration 1 uM, replicate 2
[11] = 48 h, 10 µM, compound concentration 10 uM, replicate 1
[12] = 48 h, 10 µM, compound concentration 10 uM, replicate 2

S=C(NCCCc1c[nH]cn1)NCCCN(Cc1ccc(Cl)c(Cl)c1)c1ccc(Br)cn1
Population Apoptotic (%) [1]: 47%
Population Fragmented Nuclei (%) [1]: 8%
Population Healthy Nuclei (%) [1]: 41%
Population Hoechst High Intensity Objects (%) [1]: 11%
Population Membrane Permeable-Phenotype (%) [1]: 4%
Population Mitochondria Different-Phenotype (%) [1]: 83%
Population Mitotic Cells (%) [1]: 52%
Population Normal (%) [1]: 88%
Population Pyknosed Nuclei (%) [1]: 49%
Population Tubulin-Different-Phenotype (%) [1]: 67%
Total Cell Count [1]: 310
Population Apoptotic (%) [2]: 19%
Population Fragmented Nuclei (%) [2]: 5%
Population Healthy Nuclei (%) [2]: 44%
Population Hoechst High Intensity Objects (%) [2]: 3%
Population Membrane Permeable-Phenotype (%) [2]: 22%
Population Mitochondria Different-Phenotype (%) [2]: 29%
Population Mitotic Cells (%) [2]: 80%
Population Normal (%) [2]: 96%
Population Pyknosed Nuclei (%) [2]: 50%
Population Tubulin-Different-Phenotype (%) [2]: 54%
Total Cell Count [2]: 240
Population Apoptotic (%) [3]: 88%
Population Fragmented Nuclei (%) [3]: 6%
Population Healthy Nuclei (%) [3]: 2%
Population Hoechst High Intensity Objects (%) [3]: 13%
Population Membrane Permeable-Phenotype (%) [3]: 22%
Population Mitochondria Different-Phenotype (%) [3]: 66%
Population Mitotic Cells (%) [3]: 11%
Population Normal (%) [3]: 86%
Population Tubulin-Different-Phenotype (%) [3]: 77%
Total Cell Count [3]: 356
Population Apoptotic (%) [4]: 84%
Population Fragmented Nuclei (%) [4]: 5%
Population Healthy Nuclei (%) [4]: 3%
Population Hoechst High Intensity Objects (%) [4]: 6%
Population Membrane Permeable-Phenotype (%) [4]: 37%
Population Mitochondria Different-Phenotype (%) [4]: 50%
Population Mitotic Cells (%) [4]: 15%
Population Normal (%) [4]: 93%
Population Pyknosed Nuclei (%) [4]: 90%
Population Tubulin-Different-Phenotype (%) [4]: 100%
Total Cell Count [4]: 220
Population Apoptotic (%) [5]: 61%
Population Fragmented Nuclei (%) [5]: 13%
Population Healthy Nuclei (%) [5]: 31%
Population Hoechst High Intensity Objects (%) [5]: 15%
Population Membrane Permeable-Phenotype (%) [5]: 8%
Population Mitochondria Different-Phenotype (%) [5]: 73%
Population Mitotic Cells (%) [5]: 38%
Population Normal (%) [5]: 84%
Population Tubulin-Different-Phenotype (%) [5]: 73%
Total Cell Count [5]: 308
Population Apoptotic (%) [6]: 20%
Population Fragmented Nuclei (%) [6]: 4%
Population Healthy Nuclei (%) [6]: 40%
Population Hoechst High Intensity Objects (%) [6]: 6%
Population Membrane Permeable-Phenotype (%) [6]: 28%
Population Mitochondria Different-Phenotype (%) [6]: 17%
Population Mitotic Cells (%) [6]: 79%
Population Normal (%) [6]: 93%
Population Pyknosed Nuclei (%) [6]: 54%
Population Tubulin-Different-Phenotype (%) [6]: 52%
Total Cell Count [6]: 239
Population Apoptotic (%) [7]: 82%
Population Fragmented Nuclei (%) [7]: 8%
Population Healthy Nuclei (%) [7]: 2%
Population Hoechst High Intensity Objects (%) [7]: 14%
Population Mitochondria Different-Phenotype (%) [7]: 85%
Population Mitotic Cells (%) [7]: 17%
Population Normal (%) [7]: 85%
Population Pyknosed Nuclei (%) [7]: 89%
Total Cell Count [7]: 366
Population Apoptotic (%) [8]: 81%
Population Fragmented Nuclei (%) [8]: 7%
Population Healthy Nuclei (%) [8]: 4%
Population Hoechst High Intensity Objects (%) [8]: 12%
Population Membrane Permeable-Phenotype (%) [8]: 0%
Population Mitochondria Different-Phenotype (%) [8]: 22%
Population Mitotic Cells (%) [8]: 18%
Population Normal (%) [8]: 87%
Population Pyknosed Nuclei (%) [8]: 87%
Population Tubulin-Different-Phenotype (%) [8]: 100%
Total Cell Count [8]: 231
Population Apoptotic (%) [9]: 49%
Population Fragmented Nuclei (%) [9]: 19%
Population Healthy Nuclei (%) [9]: 4%
Population Hoechst High Intensity Objects (%) [9]: 23%
Population Membrane Permeable-Phenotype (%) [9]: 41%
Population Mitochondria Different-Phenotype (%) [9]: 50%
Population Mitotic Cells (%) [9]: 50%
Population Normal (%) [9]: 76%
Population Pyknosed Nuclei (%) [9]: 75%
Population Tubulin-Different-Phenotype (%) [9]: 83%
Total Cell Count [9]: 320
Population Apoptotic (%) [10]: 35%
Population Fragmented Nuclei (%) [10]: 5%
Population Healthy Nuclei (%) [10]: 26%
Population Hoechst High Intensity Objects (%) [10]: 13%
Population Membrane Permeable-Phenotype (%) [10]: 33%
Population Mitochondria Different-Phenotype (%) [10]: 20%
Population Mitotic Cells (%) [10]: 64%
Population Normal (%) [10]: 86%
Population Pyknosed Nuclei (%) [10]: 67%
Population Tubulin-Different-Phenotype (%) [10]: 53%
Total Cell Count [10]: 234
Population Apoptotic (%) [11]: 71%
Population Fragmented Nuclei (%) [11]: 11%
Population Healthy Nuclei (%) [11]: 0%
Population Hoechst High Intensity Objects (%) [11]: 17%
Population Membrane Permeable-Phenotype (%) [11]: 0%
Population Mitochondria Different-Phenotype (%) [11]: 100%
Population Mitotic Cells (%) [11]: 28%
Population Normal (%) [11]: 82%
Population Pyknosed Nuclei (%) [11]: 87%
Total Cell Count [11]: 369
Population Apoptotic (%) [12]: 87%
Population Fragmented Nuclei (%) [12]: 15%
Population Healthy Nuclei (%) [12]: 9%
Population Hoechst High Intensity Objects (%) [12]: 9%
Population Membrane Permeable-Phenotype (%) [12]: 5%
Population Mitochondria Different-Phenotype (%) [12]: 75%
Population Mitotic Cells (%) [12]: 12%
Population Normal (%) [12]: 90%
Population Pyknosed Nuclei (%) [12]: 74%
Population Tubulin-Different-Phenotype (%) [12]: 100%
Total Cell Count [12]: 230
